Laboratory results: ChEMBL document CHEMBL3286252, “Synthesis, biological evaluation and structure-activity relationship of new GABA uptake inhibitors, derivatives of 4-aminobutanamides” (Eur J Med Chem, 2014)

Assays:
Mus musculus [1] = test: Antidepressant-like activity in albino Swiss (CD-1) mouse assessed as reduction in immobility time at 15 mg/kg, ip by forced swim test; format: functional; settings: route intraperitoneal
In short: (§1)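 Compound or vehicle was given i.p. 60 min before the test. Each mouse was placed for 6 min in a glass cylinder (25 cm high, 10 cm diameter) holding 10 cm of water at 23–25 C. Immobility, meaning passive floating, was timed over the final 4 min. 7–8 mice per group; ANOVA with Dunnett's test.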

Mus musculus [2] = test: Antidepressant-like activity in albino Swiss (CD-1) mouse assessed as reduction in immobility time at 30 mg/kg, ip by forced swim test; format: functional; settings: route intraperitoneal; in short: as §1
Mus musculus [3] = test: Antinociceptive activity in albino Swiss (CD-1) mouse assessed as latency time to pain reaction at 30 mg/kg, ip by hot plate test (reference value: 13.9 +/- 1.2 secs); format: functional; settings: route intraperitoneal
Mus musculus [4] = test: Toxicity in albino Swiss (CD-1) mouse assessed as motor impairment at 30 to 100 mg/kg, ip measured after 60 mins by rotarod test; format: organism-based; parameters: dose 30-100 mg/kg, route intraperitoneal; settings: in vivo, 1 h
In short: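 Mice were trained for 3 days at 18 rpm on a rod of 2 cm diameter. At least 24 h after the last training, they were given 30 or 100 mg/kg or vehicle (1% Tween 80) i.p. 60 min before testing at 6, 18, then 24 rpm. Impairment was defined as failing to stay on the rod for 1 min; mean time on the rod was recorded.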

[5] = Retardation factor of the compound using 25%NH3/MeOH/DCM/PE at ratio of 45:225:600:90 as solvent system by thin layer chromatography; format: physicochemical
[6] = target: Sodium- and chloride-dependent GABA transporter 1 (Mus musculus, UniProt P31648); test: Inhibition of mouse GAT1 expressed in HEK293 cells assessed as decrease in [3H]GABA uptake; format: cell-based
GABA transporter 2 = target: T1, GABA transporter 2 (Mus musculus, UniProt P31651); test: Inhibition of mouse GAT2 expressed in HEK293 cells assessed as decrease in [3H]GABA uptake; format: cell-based
T1 sequence (P31651 whole entry): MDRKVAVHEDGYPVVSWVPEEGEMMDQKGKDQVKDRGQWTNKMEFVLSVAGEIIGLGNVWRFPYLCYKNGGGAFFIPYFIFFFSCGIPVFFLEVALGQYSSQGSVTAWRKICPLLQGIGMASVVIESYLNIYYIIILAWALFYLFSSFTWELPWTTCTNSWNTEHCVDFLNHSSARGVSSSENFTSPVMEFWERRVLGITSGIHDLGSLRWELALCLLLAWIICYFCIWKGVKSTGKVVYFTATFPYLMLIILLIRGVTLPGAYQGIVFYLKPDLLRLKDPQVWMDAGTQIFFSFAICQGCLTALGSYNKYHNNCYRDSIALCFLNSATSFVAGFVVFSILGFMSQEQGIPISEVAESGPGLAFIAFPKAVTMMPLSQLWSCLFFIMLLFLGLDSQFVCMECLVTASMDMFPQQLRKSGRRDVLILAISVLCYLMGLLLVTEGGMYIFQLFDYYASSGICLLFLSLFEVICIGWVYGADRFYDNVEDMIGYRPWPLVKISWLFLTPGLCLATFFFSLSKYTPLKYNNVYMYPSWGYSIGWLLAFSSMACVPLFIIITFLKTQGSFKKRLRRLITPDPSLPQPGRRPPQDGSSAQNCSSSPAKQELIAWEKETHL

GABA transporter 3 = target: T2, GABA transporter 3 (Mus musculus, UniProt P31649); test: Inhibition of mouse GAT3 expressed in HEK293 cells assessed as decrease in [3H]GABA uptake; format: cell-based
T2 sequence (P31649 whole entry): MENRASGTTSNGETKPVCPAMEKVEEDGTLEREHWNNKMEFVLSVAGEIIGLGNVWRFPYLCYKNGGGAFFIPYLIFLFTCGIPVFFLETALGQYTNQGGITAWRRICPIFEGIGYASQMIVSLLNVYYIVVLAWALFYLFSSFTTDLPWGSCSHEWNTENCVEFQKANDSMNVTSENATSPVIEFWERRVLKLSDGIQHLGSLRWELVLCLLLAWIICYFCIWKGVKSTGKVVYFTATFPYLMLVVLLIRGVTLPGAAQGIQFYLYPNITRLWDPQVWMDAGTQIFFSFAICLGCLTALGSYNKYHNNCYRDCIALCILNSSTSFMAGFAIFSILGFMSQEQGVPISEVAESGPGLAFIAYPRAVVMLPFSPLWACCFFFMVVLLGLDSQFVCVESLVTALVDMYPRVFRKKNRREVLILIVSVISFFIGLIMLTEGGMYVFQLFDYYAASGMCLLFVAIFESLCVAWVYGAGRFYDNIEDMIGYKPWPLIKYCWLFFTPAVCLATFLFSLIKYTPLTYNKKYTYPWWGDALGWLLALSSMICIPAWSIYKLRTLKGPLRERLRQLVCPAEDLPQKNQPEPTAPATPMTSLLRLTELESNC

GABA transporter 4 = target: T3, GABA transporter 4 (Mus musculus, UniProt P31650); test: Inhibition of mouse GAT4 expressed in HEK293 cells assessed as decrease in [3H]GABA uptake; format: cell-based
T3 sequence (P31650 whole entry): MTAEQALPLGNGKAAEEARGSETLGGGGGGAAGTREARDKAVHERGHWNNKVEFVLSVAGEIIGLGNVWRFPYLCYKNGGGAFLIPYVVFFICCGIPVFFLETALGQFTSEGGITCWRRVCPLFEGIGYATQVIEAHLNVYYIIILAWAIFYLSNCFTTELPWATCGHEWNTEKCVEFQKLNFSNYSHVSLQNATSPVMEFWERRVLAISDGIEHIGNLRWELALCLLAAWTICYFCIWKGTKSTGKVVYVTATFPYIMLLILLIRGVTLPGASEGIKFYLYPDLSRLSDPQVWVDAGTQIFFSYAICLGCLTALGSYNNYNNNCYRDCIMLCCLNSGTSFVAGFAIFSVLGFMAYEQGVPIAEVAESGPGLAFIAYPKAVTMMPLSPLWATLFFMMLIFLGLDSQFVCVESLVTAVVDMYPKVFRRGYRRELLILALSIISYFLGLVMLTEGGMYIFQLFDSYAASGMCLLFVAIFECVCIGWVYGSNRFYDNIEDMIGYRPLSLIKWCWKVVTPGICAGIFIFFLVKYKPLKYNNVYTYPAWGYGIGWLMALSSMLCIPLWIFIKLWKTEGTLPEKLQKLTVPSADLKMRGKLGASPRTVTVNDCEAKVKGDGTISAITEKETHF

[7] = target: Sodium- and chloride-dependent GABA transporter 1 (Mus musculus) (UniProt P31648); test: Displacement of NO711 from mouse GAT1 expressed in HEK293 cells assessed as NO711 binding at 100 uM by LC-MS/MS analysis; format: cell-based
Mus musculus [8] = test: Anticonvulsant activity against pentylenetetrazole-induced seizure in albino Swiss (CD-1) mouse assessed as decrease in seizure episodes at 30 mg/kg, ip administered 60 mins prior to PTZ challenge; format: functional; settings: route intraperitoneal
In short: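 Male CD-1 mice (18–22 g) given compound or vehicle i.p. 60 min before PTZ 100 mg/kg s.c. Each mouse was then caged alone and watched for 30 min for clonic seizures, meaning whole-body clonus lasting >3 s with loss of righting reflex. Recorded: latency to first clonus, number of seizure episodes, and deaths within 30 min. Analysis: ANOVA/Dunnett or t-test; mortality by Fisher's exact test; 7–10 mice per group.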

Structure (SMILES) | inhibition in vivo at 15 mg/kg (Mus musculus [1]) | inhibition in vivo at 30 mg/kg (Mus musculus [2]) | Time (Mus musculus [3]) | Activity (Mus musculus [4]) | Rf [5] | IC50 [6] | IC50 (GABA transporter 2) | IC50 (GABA transporter 3) | IC50 (GABA transporter 4) | Activity [7] | inhibition in vivo at 30 mg/kg (Mus musculus [8])
NCCC(C(=O)NCc1ccc(Cl)cc1)N1CCN(C(c2ccccc2)c2ccccc2)CC1 (configuration not stated) | 3.8% | 28.9% | 27.5 s | Non-toxic | 0.14 | 25.7 µM | 20.9 µM | 10.7 µM | 12 µM | 53% | 83%
NCCC(C(=O)NCc1ccccc1Cl)N1CCN(C(c2ccccc2)c2ccccc2)CC1 (configuration not stated) | 26% | 38.5% | 18.8 s | Non-toxic | 0.18 | 20.9 µM | 21.9 µM | 10.5 µM | 15.1 µM | 55% | 37%
